Measurements: ChEMBL document CHEMBL2331364, “A synthetic dolastatin 10 analogue suppresses microtubule dynamics, inhibits cell proliferation, and induces apoptotic cell death” (J Med Chem, 2013)
pIC50: −log10 of the molar value. Where a SMILES comes first, the peptide text is derived from it. [ ]: non-standard residue; d: D form. The star is where a group is joined. X1 = COC1=CC(=O)N(C(=O)[C@@H](O*)C(C)C)[C@H]1Cc1ccccc1; NMe2Val = CC(C)[C@@H](C(=O)*)N(C)C; NMeV = CN[C@H](C(=O)O)C(C)C

Key:
[1] = Inhibition of goat brain tubulin polymerization incubated for 20 mins prior to GTP addition measured for 30 mins by 90 degree light scattering-based fluorescence spectrophotometric method; set-up: species or system Capra hircus
Procedure, shortened: (§1)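 Goat brain tubulin (10 μM) was preincubated with compound (5 μM; or 1, 5, 7, 10 μM) in 1 M monosodium glutamate, 3 mM MgCl2, 1 mM EGTA, 25 mM Pipes pH 6.8 on ice for 20 min. GTP (1 mM) was then added and assembly followed by 90° light scattering at 400 nm for 30 min at 37 °C. Experiment run twice.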

Capra hircus [2] = species on record: Capra hircus; assay: Inhibition of goat brain tubulin polymerization at 5 uM incubated for 20 mins prior to GTP addition measured for 30 mins by 90 degree light scattering-based fluorescence spectrophotometric method; procedure, shortened: as §1
HeLa [3] = assay: Cytotoxicity against human HeLa cells after 24 to 48 hrs by trypan blue assay; assay type: functional, cell-based
Procedure, shortened: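 Cells were seeded at 1 × 10^5 cells/mL, grown 24 h at 37 °C in 5% CO2, then given vehicle (0.1% DMSO) or 1–80 nM for a further 24 or 48 h. Attached plus floating cells were counted after trypan blue staining. Percent inhibition was plotted against concentration to give IC50. Average of three independent experiments.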

Capra hircus [4] = species on record: Capra hircus; settings: 3 uM
HeLa [5] = assay: Antiproliferative activity against human HeLa cells assessed as median dose after 24 hrs; assay type: functional
Procedure, shortened: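 HeLa cells treated for 24 h with each agent alone and in combinations. The median dose (Dm) was taken from the median dose plot, and combination index was computed as CI = (D)1/(Dx)1 + (D)2/(Dx)2.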

HeLa [6] = assay: Inhibition of mitosis in human HeLa cells after 24 hrs by Hoechst 33258 DNA staining assay; assay type: functional, cell-based
Procedure, shortened: (§2)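 HeLa cells were treated for 24 or 48 h with compound or vehicle (0.1% DMSO). DNA was stained with Hoechst 33258 and mitotic cells were counted to give the mitotic index.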

HeLa [7] = assay: Inhibition of mitosis in human HeLa cells assessed as mitotic index at 300 nM after 48 hrs by Hoechst 33258 DNA staining assay (reference value: 4 +/- 0.2 %); assay type: functional; set-up: scale not given: the % may be the effect or the level left; procedure, shortened: as §2
HeLa [8] = assay: Induction of apoptosis in human HeLa cells assessed as apoptotic cells at 700 nM after 10 hrs by annexin V-FITC/propidium iodide staining-based FACS analysis; assay type: functional
Procedure, shortened: (§3)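 HeLa cells were exposed for 10 or 24 h, then stained with annexin V and propidium iodide using an apoptosis kit. Apoptotic cells were quantified by FACS. Compounds were dissolved in DMSO.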

HeLa [9] = assay: Inhibition of mitosis in human HeLa cells assessed as mitotic index at 100 nM after 48 hrs by Hoechst 33258 DNA staining assay (reference value: 4 +/- 0.2 %); assay type: functional; set-up: scale not given: the % may be the effect or the level left; procedure, shortened: as §2
HeLa [10] = assay: Induction of apoptosis in human HeLa cells assessed as apoptotic cells at 700 nM after 24 hrs by annexin V-FITC/propidium iodide staining-based FACS analysis; assay type: functional; procedure, shortened: as §3
HeLa [11] = assay: Inhibition of mitosis in human HeLa cells assessed as mitotic index at 200 nM after 48 hrs by Hoechst 33258 DNA staining assay (reference value: 4 +/- 0.2 %); assay type: functional; set-up: scale not given: the % may be the effect or the level left; procedure, shortened: as §2
HeLa [12] = assay: Inhibition of mitosis in human HeLa cells assessed as mitotic index at 100 nM after 24 hrs by Hoechst 33258 DNA staining assay (reference value: 4 +/- 0.3 %); assay type: functional; set-up: scale not given: the % may be the effect or the level left; procedure, shortened: as §2
HeLa [13] = assay: Inhibition of mitosis in human HeLa cells assessed as mitotic index at 200 nM after 24 hrs by Hoechst 33258 DNA staining assay (reference value: 4 +/- 0.3 %); assay type: functional; set-up: scale not given: the % may be the effect or the level left; procedure, shortened: as §2
HeLa [14] = assay: Inhibition of mitosis in human HeLa cells assessed as mitotic index at 300 nM after 24 hrs by Hoechst 33258 DNA staining assay (reference value: 4 +/- 0.3 %); assay type: functional; set-up: scale not given: the % may be the effect or the level left; procedure, shortened: as §2
SK-N-SH [15] = assay: Cytotoxicity against human SK-N-SH cells assessed as cell death at 80 uM after 72 hrs by MTT assay; assay type: functional
SK-N-SH [16] = assay: Cytotoxicity against human SK-N-SH cells assessed as cell death at 50 uM after 72 hrs by MTT assay; assay type: functional

SMILES: COC1=CC(=O)N(C(=O)[C@@H](OC(=O)[C@@H]2CCCN2C(=O)[C@@H]2CCCN2C(=O)[C@H](C(C)C)N(C)C(=O)[C@@H](NC(=O)[C@H](C(C)C)N(C)C)C(C)C)C(C)C)[C@H]1Cc1ccccc1 [DOLASTATIN 15] (NMe2Val-V[NMeV]PP-X1)
- pIC50 [1]: 4.64

SMILES: CC[C@H](C)[C@@H]([C@H](CC(=O)NC[C@H]1O[C@H](C(=O)N[C@@H](Cc2ccccc2)c2nccs2)[C@@H](OC)[C@@H]1OC)OC)N(C)C(=O)[C@@H](NC(=O)[C@@H](NC)C(C)C)C(C)C
- inhibition (Capra hircus [2]): 10%
- pIC50 (HeLa [3]): 8.00

SMILES: CC[C@]1(O)C[C@@H]2CN(CCc3c([nH]c4ccccc34)[C@@](C(=O)OC)(c3cc4c(cc3OC)N(C)[C@H]3[C@@](O)(C(=O)OC)[C@H](OC(C)=O)[C@]5(CC)C=CCN6CC[C@]43[C@@H]65)C2)C1 [VINBLASTINE]
- inhibition (Capra hircus [4]): 50%
- pIC50 [1]: 5.82
- Activity (HeLa [5]): 2.3 nM

SMILES: CC[C@H](C)[C@@H]([C@H](O)CC(=O)NC[C@H]1O[C@@H](C(=O)NCc2ccccc2)[C@@H](OC)[C@@H]1OC)N(C)C(=O)[C@@H](NC(=O)[C@@H](NC)C(C)C)C(C)C
- pIC50 (HeLa [3]): 7.80

SMILES: COc1cc2c(c(OC)c1OC)-c1ccc(OC)c(=O)cc1[C@@H](NC(C)=O)CC2 [COLCHICINE]
- Activity (HeLa [5]): 17.8 nM

SMILES: CC[C@H](C)[C@@H]([C@@H](CC(=O)NC[C@H]1O[C@@H](C(=O)NCCc2ccccc2)[C@@H](OC)[C@@H]1OC)OC)N(C)C(=O)[C@@H](NC(=O)[C@@H](NC)C(C)C)C(C)C
- pIC50 (HeLa [3]): 7.82

SMILES: COC(=O)Nc1nc2cc(C(=O)c3cccs3)ccc2[nH]1 [NOCODAZOLE]
- inhibition (HeLa [6]): Dose-dependent effect
- Activity (HeLa [7]): 11%
- Activity (HeLa [8]): 14.7%
- Activity (HeLa [9]): 14%
- Activity (HeLa [10]): 50.5%
- Activity (HeLa [11]): 13%
- Activity (HeLa [12]): 22%
- pIC50 (HeLa [3]): 6.75
- Activity (HeLa [13]): 28%
- Activity (HeLa [14]): 36%

SMILES: CO[C@@H](/C(C)=C/C=C/C(C)=C/c1coc(C)n1)[C@@H](C)[C@@H]1C[C@H](O)[C@@]2(C)O[C@@H]2/C=C/[C@@H](C)[C@H]2C[C@H](CC(=O)O2)C[C@@H]2O[C@H]2C(=O)O1 [RHIZOXIN]
- pIC50 [1]: 5.17

SMILES: CC[C@H](C)[C@@H]([C@@H](CC(=O)N1CCC[C@H]1[C@H](OC)[C@@H](C)C(=O)N[C@@H](Cc1ccccc1)c1nccs1)OC)N(C)C(=O)[C@@H](NC(=O)[C@H](C(C)C)N(C)C)C(C)C [DOLASTATIN-10]
- pIC50 [1]: 5.92

SMILES: CC[C@H](C)[C@@H](/C=C/C(=O)NC[C@H]1O[C@@H](C(=O)N[C@@H](Cc2ccccc2)C2=NCCS2)[C@@H](OC)[C@@H]1OC)N(C)C(=O)[C@@H](NC(=O)[C@H](C(C)C)N(C)C)C(C)C
- inhibition (Capra hircus [2]): 21%
- pIC50 (HeLa [3]): 8.06

SMILES: CC[C@H](C)[C@@H]([C@H](CC(=O)NC[C@H]1O[C@H](C(=O)N[C@@H](Cc2ccccc2)c2nccs2)[C@@H](OC)[C@@H]1OC)OC)N(C)C(=O)[C@@H](NC(=O)[C@H](C(C)C)N(C)C)C(C)C
- pIC50 (HeLa [3]): 7.80

SMILES: CC[C@]12C=CCN3CC[C@@]4(c5cc([C@@]6(C(=O)OC)C[C@@H]7C[C@@H](C(C)(F)F)CN(Cc8c6[nH]c6ccccc86)C7)c(OC)cc5N(C)[C@H]4[C@@](O)(C(=O)OC)[C@@H]1OC(C)=O)[C@@H]32 [VINFLUNINE]
- Activity (SK-N-SH [15]): 70%
- Activity (SK-N-SH [16]): 50%

SMILES: CC[C@H](C)[C@@H](/C=C/C(=O)NC[C@H]1O[C@@H](C(=O)N[C@@H](Cc2ccccc2)C2=NCCS2)[C@@H](OC)[C@@H]1OC)N(C)C(=O)[C@@H](NC(=O)[C@@H](NC)C(C)C)C(C)C
- inhibition (Capra hircus [2]): 19%
- pIC50 (HeLa [3]): 8.06

SMILES: CC[C@H](C)[C@@H]([C@H](O)CC(=O)NC[C@H]1O[C@H](C(=O)NCc2ccccc2)[C@@H](OC)[C@@H]1OC)N(C)C(=O)[C@@H](NC(=O)[C@@H](NC)C(C)C)C(C)C
- pIC50 (HeLa [3]): 7.92
